# Assay results as given in ChEMBL document CHEMBL1138247 (J Med Chem, 2007).
# Key:
# [1] = Partition coefficient, log P of the compound; format: physicochemical; conditions: octanol/water
# Outline: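 logP extrapolated from reverse-phase HPLC retention time converted to capacity factor k, against a standard calibration curve built from compounds of known logP.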
# [2] = molecular target: Integrin alpha-4/beta-1 (Homo sapiens, UniProt P05556+P13612); assay: Inhibition of integrin alpha4beta1 receptor-mediated human Molt-4 cell adhesion to CS1 peptide; format: cell-based
# Sequence of Integrin alpha-4/beta-1 (P05556 whole entry): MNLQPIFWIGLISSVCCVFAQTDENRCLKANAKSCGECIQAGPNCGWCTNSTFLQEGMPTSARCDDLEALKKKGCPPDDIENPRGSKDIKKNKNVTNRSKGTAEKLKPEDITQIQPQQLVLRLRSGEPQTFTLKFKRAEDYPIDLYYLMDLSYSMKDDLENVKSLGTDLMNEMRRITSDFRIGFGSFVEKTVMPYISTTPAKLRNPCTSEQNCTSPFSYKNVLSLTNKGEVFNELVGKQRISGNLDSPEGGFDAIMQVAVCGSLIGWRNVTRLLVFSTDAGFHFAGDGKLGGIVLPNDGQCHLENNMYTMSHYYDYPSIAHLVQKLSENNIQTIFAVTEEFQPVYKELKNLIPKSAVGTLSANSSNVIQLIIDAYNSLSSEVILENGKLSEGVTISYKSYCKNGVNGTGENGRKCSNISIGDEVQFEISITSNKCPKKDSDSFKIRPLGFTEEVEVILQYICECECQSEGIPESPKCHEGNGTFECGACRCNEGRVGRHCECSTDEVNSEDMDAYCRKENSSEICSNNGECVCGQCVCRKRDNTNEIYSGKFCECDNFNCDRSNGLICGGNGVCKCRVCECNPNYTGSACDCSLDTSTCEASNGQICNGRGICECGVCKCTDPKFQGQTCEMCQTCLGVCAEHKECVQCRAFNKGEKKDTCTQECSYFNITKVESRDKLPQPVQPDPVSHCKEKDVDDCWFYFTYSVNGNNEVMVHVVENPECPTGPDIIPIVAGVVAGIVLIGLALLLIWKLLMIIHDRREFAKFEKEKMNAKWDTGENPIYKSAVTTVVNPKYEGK
# Sequence of Integrin alpha-4/beta-1 (P13612 whole entry): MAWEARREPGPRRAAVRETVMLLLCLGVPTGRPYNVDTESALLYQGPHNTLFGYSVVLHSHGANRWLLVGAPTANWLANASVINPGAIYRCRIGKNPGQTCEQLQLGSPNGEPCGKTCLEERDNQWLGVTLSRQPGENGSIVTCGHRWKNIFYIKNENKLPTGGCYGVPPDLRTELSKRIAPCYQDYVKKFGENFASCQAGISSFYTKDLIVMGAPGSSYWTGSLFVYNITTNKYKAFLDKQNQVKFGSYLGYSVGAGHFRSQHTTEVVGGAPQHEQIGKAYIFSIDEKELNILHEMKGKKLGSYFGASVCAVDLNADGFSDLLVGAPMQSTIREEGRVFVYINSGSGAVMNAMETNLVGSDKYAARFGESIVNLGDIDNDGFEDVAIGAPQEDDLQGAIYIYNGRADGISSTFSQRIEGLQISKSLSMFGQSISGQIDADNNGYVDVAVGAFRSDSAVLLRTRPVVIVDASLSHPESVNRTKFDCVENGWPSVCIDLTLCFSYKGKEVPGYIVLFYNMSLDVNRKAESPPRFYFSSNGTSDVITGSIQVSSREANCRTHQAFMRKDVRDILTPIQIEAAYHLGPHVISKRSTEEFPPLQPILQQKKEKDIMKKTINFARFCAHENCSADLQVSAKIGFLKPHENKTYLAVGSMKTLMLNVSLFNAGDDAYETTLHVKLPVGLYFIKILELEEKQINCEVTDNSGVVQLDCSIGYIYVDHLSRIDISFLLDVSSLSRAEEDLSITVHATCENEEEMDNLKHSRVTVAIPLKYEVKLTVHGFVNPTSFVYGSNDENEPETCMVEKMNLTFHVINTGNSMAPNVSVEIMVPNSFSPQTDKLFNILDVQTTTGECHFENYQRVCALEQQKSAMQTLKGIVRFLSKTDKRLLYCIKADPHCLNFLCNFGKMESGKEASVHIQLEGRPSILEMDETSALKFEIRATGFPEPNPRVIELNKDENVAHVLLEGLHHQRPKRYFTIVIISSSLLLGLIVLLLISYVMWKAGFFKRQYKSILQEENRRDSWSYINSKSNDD
logP [1],IC50 [2] [nM],SMILES
1.86,655,Cc1cccc2[nH]c(Nc3ccc(C(=O)N[C@H](CCCCNC(=O)/C=C/c4cccnc4)C(=O)N[C@H](CCCC(=O)O)C(=O)NC4(C(N)=O)CCCCC4)cc3)nc12
2.23,0.305,NC(=O)C1(NC(=O)[C@@H](CCCC(=O)O)NC(=O)[C@@H](CCCCNC(=O)/C=C/c2cccnc2)NC(=O)Cc2ccc(Nc3nc4ccccc4[nH]3)cc2)CCCCC1
1.96,340,NC(=O)C1(NC(=O)[C@@H](CCCC(=O)O)NC(=O)[C@@H](CCCCNC(=O)/C=C/c2cccnc2)NC(=O)Cc2ccc(Nc3nc4cc(Br)ccc4[nH]3)cc2)CCCCC1
2.63,444,CC(C(=O)N[C@H](CCCCNC(=O)/C=C/c1cccnc1)C(=O)N[C@H](CCCC(=O)O)C(=O)NC1(C(N)=O)CCCCC1)c1ccc(Nc2nc3ccccc3[nH]2)cc1 (stereo partly specified)
2.8,344,NC(=O)C1(NC(=O)[C@@H](CCCC(=O)O)NC(=O)[C@@H](CCCCNC(=O)/C=C/c2cccnc2)NC(=O)CCc2ccc(Nc3nc4ccccc4[nH]3)cc2)CCCCC1
2.12,186,NC(=O)C1(NC(=O)[C@@H](CCCC(=O)O)NC(=O)[C@@H](CCCCNC(=O)/C=C/c2cccnc2)NC(=O)c2cccc(Nc3nc4ccccc4[nH]3)c2)CCCCC1
2.58,27.5,Cc1cccc2[nH]c(Nc3ccc(CC(=O)N[C@H](CCCCNC(=O)/C=C/c4cccnc4)C(=O)N[C@H](CCCC(=O)O)C(=O)NC4(C(N)=O)CCCCC4)cc3)nc12
1.83,420,NC(=O)C1(NC(=O)[C@@H](CCCC(=O)O)NC(=O)[C@@H](CCCCNC(=O)/C=C/c2cccnc2)NC(=O)c2ccc(Nc3nc4ccccc4[nH]3)cc2)CCCCC1
